Experimental data: ChEMBL document CHEMBL4680184, “Simple amphiphilic α-hydrazido acids: Rational design, synthesis, and in vitro bioactivity profile of a novel class of potential antimicrobial compounds” (Eur J Med Chem, 2020)
≈ marks a conversion by molar mass, not a printed value.

What was measured:
[1] = Retention time of the compound by RP-HPLC analysis; type: physicochemical
How it was run: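 RP-HPLC on C18 column (5 µm, 200 × 4.6 mm), 0.5 mL/min; hydrochlorides at 0.5–1 mg/mL in water:2-propanol 70:30, gradient to 10:90 over 40 min, then 20 min at 10:90. Adjusted retention time = instrumental retention time minus hold-up time.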

[2] = system: Pseudomonas aeruginosa; assay: Antibacterial activity against Pseudomonas aeruginosa ATCC 27853 assessed as inhibition of visible growth after 24 hrs by broth microdilution method; type: functional
How it was run: (§1)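 Compounds dissolved in sterile water at the highest achievable concentration, then serially diluted in Mueller-Hinton II broth per CLSI broth microdilution. Strains grown 6 h in BHI, diluted in MHII to 1 × 10^6 cfu/mL final. Aerobic incubation 37 °C, 24 h; tetracycline internal control; bacteria-only growth controls. MIC = lowest concentration with no visible growth; triplicate.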

[3] = system: Enterococcus faecium; assay: Antibacterial activity against Enterococcus faecium 135562 (35C) assessed as inhibition of visible growth after 24 hrs by broth microdilution method; type: functional; how it was run: as §1
[4] = system: Escherichia coli; assay: Antibacterial activity against Escherichia coli ATCC 25922 assessed as inhibition of visible growth after 24 hrs by broth microdilution method; type: functional; how it was run: as §1
[5] = system: Staphylococcus aureus; assay: Antibacterial activity against Staphylococcus aureus ATCC 29213 assessed as inhibition of visible growth after 24 hrs by broth microdilution method; type: functional; how it was run: as §1
[6] = system: Enterococcus faecalis; assay: Antibacterial activity against Enterococcus faecalis ATCC 29212 assessed as inhibition of visible growth after 24 hrs by broth microdilution method; type: functional; how it was run: as §1
[7] = Therapeutic index, ratio of HC50 for human erythrocytes to MIC for Escherichia coli ATCC 25922; type: toxicity; conditions: read-out: TI
[8] = Therapeutic index, ratio of HC50 for human erythrocytes to MIC for Staphylococcus aureus ATCC 29213; type: toxicity; conditions: read-out: TI
[9] = Hemolytic activity against human erythrocytes measured after 1 hr by microplate reader based spectrophotometric analysis; type: ADME, cell-based, Erythrocyte
How it was run: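 Heparinized fresh human blood washed three times in PBS pH 7.4 (1000 g, 10 min), resuspended ~20 vol %. Equal volume with 1:2 serial dilutions of compound in PBS, 1 h at 37 °C; PBS and 0.2 vol % Triton X-100 controls. Supernatant diluted 1:60, A350 read. HC50 from three- or four-parameter Hill fit; mean of three replicates.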

[10] = system: Staphylococcus aureus; assay: Antibacterial activity against linezolid-methicillin-resistant Staphylococcus aureus AOUC 0915 assessed as inhibition of visible growth after 24 hrs by broth microdilution method; type: functional
How it was run: (§2)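 Broth microdilution per CLSI: strains grown 6 h in BHI broth, diluted in Mueller-Hinton II broth to 1 × 10^6 cfu/mL, mixed 1:1 with serial dilutions of compound in MHII (compounds dissolved in sterile water); aerobic incubation 37 °C, 24 h. MIC = lowest concentration with no visible growth. Tetracycline internal control; triplicate.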

[11] = system: Staphylococcus aureus; assay: Antibacterial activity against Staphylococcus aureus ATCC 29213; type: functional; how it was run: as §2
[12] = system: Enterococcus faecalis; assay: Antibacterial activity against Enterococcus faecalis ATCC 29212; type: functional; how it was run: as §1

Row | Compound | Retention_time [1] | MIC [2] | MIC [3] | MIC [4] | MIC [5] | MIC [6] | selectivity ratio [7] | selectivity ratio [8] | HC50 at 1 h [9] | MIC [10] | MIC [11] | MIC [12]
1 | CCCCCCCCNC(=O)CN(NC(C)=O)C(=O)CN.Cl | 9.3 min | 256 µg/mL | 128 µg/mL | 256 µg/mL | 128 µg/mL | 256 µg/mL | 0.9 | 1.7 | 223 µg/mL | – | – | –
2 | CCCCCCCCNC(=O)CN(C(=O)CN)N(C)C(=O)OCc1ccccc1 | 13.8 min | 256 µg/mL (≈ 630 µM) | 128 µg/mL (≈ 315 µM) | 128 µg/mL (≈ 315 µM) | 128 µg/mL (≈ 315 µM) | 128 µg/mL (≈ 315 µM) | – | – | – | – | – | –
3 | CCCCCCCCCCCCNC(=O)CN(NC(C)=O)C(=O)CN.Cl | 17.5 min | 64 µg/mL | 32 µg/mL | 64 µg/mL | 64 µg/mL | 32 µg/mL | 2 | 2 | 127 µg/mL | – | – | –
4 | CCCCCCCCCCCC(=O)NN(CC(=O)NCCC)C(=O)CN.Cl | 16.6 min | 64 µg/mL | 64 µg/mL | 64 µg/mL | 64 µg/mL | 64 µg/mL | 2.6 | 2.6 | 167 µg/mL | – | – | –
5 | CCCCCCCC(=O)NN(CC(=O)NCCC)C(=O)CN.Cl | 5.2 min | 2050 µg/mL | 1020 µg/mL | 1020 µg/mL | 1020 µg/mL | 1020 µg/mL | 0.4 | 0.4 | 433 µg/mL | – | – | –
6 | CCCCCCCCCCCCCCCCCC(=O)NN(CC(=O)NCCCCCCCC)C(=O)CN.Cl | 32.2 min | 512 µg/mL | 64 µg/mL | 512 µg/mL | 128 µg/mL | 512 µg/mL | 0.4 | 1.6 | 200 µg/mL | – | – | –
7 | CCCCCCCCCCCCNC(=O)CN(C(=O)CN)N(C)C(=O)OCc1ccccc1 | 20.7 min | 512 µg/mL (≈ 1110 µM) | 8 µg/mL (≈ 17.3 µM) | 64 µg/mL (≈ 138 µM) | 8 µg/mL (≈ 17.3 µM) | 8 µg/mL (≈ 17.3 µM) | – | – | – | – | – | –
8 | CCCCCCCCCCCCNC(=O)CN(NC(=O)OCc1ccccc1)C(=O)CN.Cl | 21.2 min | 128 µg/mL | 8 µg/mL | 32 µg/mL | 8 µg/mL | 16 µg/mL | 2.7 | 11 | 86 µg/mL | – | – | –
9 | CCCCCCCCCCCCNC(=O)CN(NC(=O)CCCCCCCCCCC)C(=O)CN.Cl | 29.1 min | > 128 µg/mL | 128 µg/mL | > 128 µg/mL | > 128 µg/mL | 128 µg/mL | < 3.4 | < 3.4 | 438 µg/mL | – | – | –
10 | CCCCCCCCNC(=O)CN(NC(=O)C(C)(C)C)C(=O)CN.Cl | 11.7 min | 512 µg/mL | 256 µg/mL | 256 µg/mL | 512 µg/mL | 256 µg/mL | 3 | 1.5 | 775 µg/mL | – | – | –
11 | CCCCCCCCCCCCNC(=O)CN(NC(=O)CCCCCCC)C(=O)CN.Cl | 24 min | 512 µg/mL | 16 µg/mL | 256 µg/mL | 64 µg/mL | 32 µg/mL | 1.4 | 5.7 | 367 µg/mL | – | – | –
12 | COc1cccc(OC)c1C(=O)N[C@@H]1C(=O)N2[C@@H]1SC(C)(C)[C@@H]2C(=O)O [METHICILLIN] | – | – | – | – | – | – | – | – | – | > 1020 µg/mL | 0.5 µg/mL (≈ 1.31 µM) | > 16 µg/mL
13 | CCCCCCCCCCCCCCCCCC(=O)NN(CC(=O)NCCC)C(=O)CN.Cl | 26.5 min | 512 µg/mL | 16 µg/mL | 512 µg/mL | 64 µg/mL | 32 µg/mL | 0.5 | 3.7 | 234 µg/mL | – | – | –
14 | CCCCCCCCNC(=O)CN(NC(=O)c1ccccc1)C(=O)CN.Cl | 12.3 min | 128 µg/mL | 128 µg/mL | 128 µg/mL | 128 µg/mL | 128 µg/mL | 2.9 | 2.9 | 368 µg/mL | – | – | –
15 | CCCCCCCCCCCCNC(=O)CN(C(=O)CN)N(C)C(=O)C(C)(C)C | 18.9 min | 512 µg/mL (≈ 1240 µM) | 16 µg/mL (≈ 38.8 µM) | 64 µg/mL (≈ 155 µM) | 16 µg/mL (≈ 38.8 µM) | 16 µg/mL (≈ 38.8 µM) | – | – | – | – | – | –
